Measured values pooled from the literature.
≈ marks a conversion by molar mass, not a printed value.

Structure (SMILES) | organism | test | system | setting | quantity | value
CC(=O)N1CCN(c2ccc(OCC3COC(Cn4ccnc4)(c4ccc(Cl)cc4Cl)O3)cc2)CC1 (stereo not shown) | Candida tropicalis | microbial growth, broth dilution | CGMCC2 | 48 h | MIC | 1 µM
OC(Cn1cncn1)(Cn1cncn1)c1ccc(F)cc1F | Candida tropicalis | microbial growth, broth dilution |  |  | MIC | 8 µg/mL
C[C@@H]1[C@H](O)[C@@H](C)/C=C/C=C/C=C/C=C/C=C/C=C/C=C/[C@H](O[C@@H]2O[C@H](C)[C@@H](O)[C@H](N)[C@@H]2O)C[C@@H]2O[C@](O)(C[C@@H](O)C[C@@H](O)[C@H](O)CC[C@@H](O)C[C@@H](O)CC(=O)O[C@H]1C)C[C@H](O)[C@H]2C(=O)O | Candida tropicalis | microbial growth, broth dilution | CGMCC2 | 48 h | MIC | < 0.25 µM
CO[C@H]1/C=C/O[C@@]2(C)Oc3c(C)c(O)c4c(O)c(c(/C=N/N5CCN(C)CC5)c(O)c4c3C2=O)NC(=O)/C(C)=C\C=C\[C@H](C)[C@H](O)[C@@H](C)[C@@H](O)[C@@H](C)[C@H](OC(C)=O)[C@@H]1C | Mycolicibacterium smegmatis | microbial growth |  |  | MIC90 | 1.52 µM
C[C@@H]1[C@H](O)[C@@H](C)/C=C/C=C/C=C/C=C/C=C/C=C/C=C/[C@H](O[C@@H]2O[C@H](C)[C@@H](O)[C@H](N)[C@@H]2O)C[C@@H]2O[C@](O)(C[C@@H](O)C[C@@H](O)[C@H](O)CC[C@@H](O)C[C@@H](O)CC(=O)O[C@H]1C)C[C@H](O)[C@H]2C(=O)O | Candida tropicalis | microbial growth, broth dilution | ATCC13803 | 48 h | MIC | 32 µg/mL
CC(=O)NC[C@H]1CN(c2ccc(N3CCOCC3)c(F)c2)C(=O)O1 | Streptococcus viridans | microbial growth |  | clinical isolate | MIC90 | 1 µg/mL
CC(=O)ON=C1C=CC(=C(C#N)c2ccccc2)C=C1 | Candida tropicalis | microbial killing, broth dilution | ATCC13803 | 48 h | MFC | 4 µg/mL (≈ 15.1 µM)
NNC(=O)c1ccncc1 | Mycolicibacterium smegmatis | microbial growth |  |  | MIC90 | 17.7 µM
N#CC(=C1C=CC(=NOC(=O)OCc2ccccc2)C=C1)c1ccccc1 | Candida tropicalis | microbial growth, broth dilution | ATCC13803 | 48 h | MIC | 128 µg/mL
C=C[C@]1(C)C[C@@H](OC(=O)CS[C@@H]2C[C@H]3CC[C@@H](C2)N3C)[C@]2(C)[C@H](C)CC[C@]3(CCC(=O)[C@H]32)[C@@H](C)[C@@H]1O | Streptococcus agalactiae | microbial growth |  | clinical isolate | MIC90 | 0.0312 µg/mL
